In ChEMBL document CHEMBL1926577, “Novel 1,3,4-heterodiazole analogues: synthesis and in-vitro antitumor activity” (2012):

What was measured:
Type in all cases: functional
[1] = tested on: Malme-3M; test: Growth inhibition of human MALME-3M cells at 10 uM after 48 hrs by coulter counter method; settings: read-out: GI
How it was run: (§1)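 NCI 60-cell-line panel, single dose. Compound dissolved first in DMSO, then diluted in phosphate-buffered saline so that every final dilution held under 1% DMSO. Duplicate wells received cells at 6 × 10⁴ cells/ml. Controls held PBS/DMSO at the same dilution. Plates were incubated 48 h at 37 °C under 5% CO₂. Cells were then diluted 10-fold in saline and counted on a Coulter counter, with counts corrected for the dilution. Results are given as percent growth inhibition.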

[2] = tested on: TK-10; test: Growth inhibition of human TK10 cells at 10 uM after 48 hrs by coulter counter method; settings: TK-10, 48 h, read-out: GI; how it was run: as §1
[3] = tested on: NCI/ADR-RES; test: Growth inhibition of human NCI/ADR-RES cells at 10 uM after 48 hrs by coulter counter method; settings: read-out: GI; how it was run: as §1
[4] = tested on: KM12; test: Growth inhibition of human KM12 cells at 10 uM after 48 hrs by coulter counter method; settings: KM12, 48 h, read-out: GI; how it was run: as §1
[5] = tested on: ACHN; test: Growth inhibition of human ACHN cells at 10 uM after 48 hrs by coulter counter method; settings: read-out: GI; how it was run: as §1
[6] = tested on: UO-31; test: Growth inhibition of human UO31 cells at 10 uM after 48 hrs by coulter counter method; settings: UO-31, 48 h, read-out: GI; how it was run: as §1
[7] = tested on: CAKI-1; test: Growth inhibition of human Caki1 cells at 10 uM after 48 hrs by coulter counter method; settings: CAKI-1, 48 h, read-out: GI; how it was run: as §1
[8] = tested on: UACC-62; test: Growth inhibition of human UACC62 cells at 10 uM after 48 hrs by coulter counter method; settings: UACC-62, 48 h, read-out: GI; how it was run: as §1
[9] = tested on: SNB-19; test: Growth inhibition of human SNB19 cells at 10 uM after 48 hrs by coulter counter method; settings: SNB-19, 48 h, read-out: GI; how it was run: as §1
[10] = tested on: CCRF-CEM; test: Growth inhibition of human CCRF-CEM cells at 10 uM after 48 hrs by coulter counter method; settings: read-out: GI; how it was run: as §1
[11] = tested on: MDA-MB-468; test: Growth inhibition of human MDA-MB-468 cells at 10 uM after 48 hrs by coulter counter method; settings: MDA-MB-468, 48 h, read-out: GI; how it was run: as §1
[12] = tested on: HL-60(TB); test: Growth inhibition of human HL-60(TB) cells at 10 uM after 48 hrs by coulter counter method; settings: HL-60, 48 h, read-out: GI
How it was run: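 Single-dose screen on the NCI 60-line panel (leukemia subpanel). Compound is dissolved in DMSO and diluted in PBS, with final DMSO below 1%. Duplicate wells hold 6 × 10⁴ cells/ml at 37 °C, 5% CO₂, for 48 h. Cells are counted by Coulter counter after 10-fold saline dilution. Read-out is percent growth versus PBS/DMSO controls, expressed as % growth inhibition.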

[13] = tested on: EKVX; test: Growth inhibition of human EKVX cells at 10 uM after 48 hrs by coulter counter method; settings: read-out: GI; how it was run: as §1
[14] = tested on: A498; test: Growth inhibition of human A498 cells at 10 uM after 48 hrs by coulter counter method; settings: A498, 48 h, read-out: GI; how it was run: as §1
[15] = tested on: MDA-MB-435; test: Growth inhibition of human MDA-MB-435 cells at 10 uM after 48 hrs by coulter counter method; settings: MDA-MB-435, 48 h, read-out: GI; how it was run: as §1
[16] = tested on: U-251; test: Growth inhibition of human U251 cells at 10 uM after 48 hrs by coulter counter method; settings: U-251, 48 h, read-out: GI; how it was run: as §1
[17] = tested on: M14; test: Growth inhibition of human M14 cells at 10 uM after 48 hrs by coulter counter method; settings: M14, 48 h, read-out: GI; how it was run: as §1
[18] = tested on: SF-268; test: Growth inhibition of human SF268 cells at 10 uM after 48 hrs by coulter counter method; settings: SF-268, 48 h, read-out: GI; how it was run: as §1
[19] = tested on: 786-0; test: Growth inhibition of human 786-0 cells at 10 uM after 48 hrs by coulter counter method; settings: 786-0, 48 h, read-out: GI; how it was run: as §1
[20] = tested on: HCT-116; test: Growth inhibition of human HCT116 cells at 10 uM after 48 hrs by coulter counter method; settings: HCT-116, 48 h, read-out: GI; how it was run: as §1
[21] = tested on: NCI-H522; test: Growth inhibition of human NCI-H522 cells at 10 uM after 48 hrs by coulter counter method; settings: NCI-H522, 48 h, read-out: GI; how it was run: as §1
[22] = tested on: SK-MEL-28; test: Growth inhibition of human SK-MEL-28 cells at 10 uM after 48 hrs by coulter counter method; settings: SK-MEL-28, 48 h, read-out: GI; how it was run: as §1
[23] = tested on: NCI-H322M; test: Growth inhibition of human NCI-H322M cells at 10 uM after 48 hrs by coulter counter method; settings: read-out: GI; how it was run: as §1
[24] = tested on: MCF7; test: Growth inhibition of human MCF7 cells at 10 uM after 48 hrs by coulter counter method; settings: MCF7, 48 h, read-out: GI; how it was run: as §1
[25] = tested on: SK-MEL-2; test: Growth inhibition of human SK-MEL-2 cells at 10 uM after 48 hrs by coulter counter method; settings: SK-MEL-2, 48 h, read-out: GI; how it was run: as §1
[26] = tested on: PC-3; test: Growth inhibition of human PC3 cells at 10 uM after 48 hrs by coulter counter method; settings: PC-3, 48 h, read-out: GI; how it was run: as §1
[27] = tested on: HT-29; test: Growth inhibition of human HT-29 cells at 10 uM after 48 hrs by coulter counter method; settings: HT-29, 48 h, read-out: GI; how it was run: as §1
[28] = tested on: IGROV-1; test: Growth inhibition of human IGROV1 cells at 10 uM after 48 hrs by coulter counter method; settings: IGROV-1, 48 h, read-out: GI; how it was run: as §1
[29] = tested on: T47D; test: Growth inhibition of human T47D cells at 10 uM after 48 hrs by coulter counter method; settings: read-out: GI; how it was run: as §1
[30] = tested on: NCI-H23; test: Growth inhibition of human NCI-H23 cells at 10 uM after 48 hrs by coulter counter method; settings: NCI-H23, 48 h, read-out: GI; how it was run: as §1
[31] = tested on: NCI-H226; test: Growth inhibition of human NCI-H226 cells at 10 uM after 48 hrs by coulter counter method; settings: NCI-H226, 48 h, read-out: GI; how it was run: as §1
[32] = tested on: RPMI-8226; test: Growth inhibition of human RPMI8226 cells at 10 uM after 48 hrs by coulter counter method; settings: RPMI-8226, 48 h, read-out: GI; how it was run: as §1
[33] = tested on: SNB-75; test: Growth inhibition of human SNB75 cells at 10 uM after 48 hrs by coulter counter method; settings: SNB-75, 48 h, read-out: GI; how it was run: as §1
[34] = tested on: UACC-257; test: Growth inhibition of human UACC257 cells at 10 uM after 48 hrs by coulter counter method; settings: UACC-257, 48 h, read-out: GI; how it was run: as §1
[35] = tested on: K562; test: Growth inhibition of human K562 cells at 10 uM after 48 hrs by coulter counter method; settings: K562, 48 h, read-out: GI; how it was run: as §1
[36] = tested on: A549; test: Growth inhibition of human A549 cells at 10 uM after 48 hrs by coulter counter method; settings: A549, 48 h, read-out: GI; how it was run: as §1
[37] = tested on: MOLT-4; test: Growth inhibition of human MOLT4 cells at 10 uM after 48 hrs by coulter counter method; settings: MOLT-4, 48 h, read-out: GI; how it was run: as §1
[38] = tested on: HCT-15; test: Growth inhibition of human HCT15 cells at 10 uM after 48 hrs by coulter counter method; settings: HCT-15, 48 h, read-out: GI; how it was run: as §1
[39] = tested on: OVCAR-8; test: Growth inhibition of human OVCAR8 cells at 10 uM after 48 hrs by coulter counter method; settings: OVCAR-8, 48 h, read-out: GI; how it was run: as §1
[40] = tested on: SK-MEL-5; test: Growth inhibition of human SK-MEL-5 cells at 10 uM after 48 hrs by coulter counter method; settings: SK-MEL-5, 48 h, read-out: GI; how it was run: as §1
[41] = tested on: SR; test: Growth inhibition of human SR cells at 10 uM after 48 hrs by coulter counter method; settings: read-out: GI; how it was run: as §1
[42] = tested on: BT-549; test: Growth inhibition of human BT549 cells at 10 uM after 48 hrs by coulter counter method; settings: BT-549, 48 h, read-out: GI; how it was run: as §1
[43] = tested on: SF-295; test: Growth inhibition of human SF295 cells at 10 uM after 48 hrs by coulter counter method; settings: SF-295, 48 h, read-out: GI; how it was run: as §1
[44] = tested on: LOX IMVI; test: Growth inhibition of human LOXIMVI cells at 10 uM after 48 hrs by coulter counter method; settings: read-out: GI; how it was run: as §1
[45] = tested on: SN12C; test: Growth inhibition of human SN12C cells at 10 uM after 48 hrs by coulter counter method; settings: read-out: GI; how it was run: as §1

Q: Which results are given for O=C1CN2N=C(c3ccc(Cl)cc3)OC2=N1?
A: inhibition of growth at 10 µM [1]: < 10%; inhibition of growth at 10 µM [2]: < 10%; inhibition of growth at 10 µM [3]: < 10%; inhibition of growth at 10 µM [4]: < 10%; inhibition of growth at 10 µM [5]: < 10%; inhibition of growth at 10 µM [6]: 26.8%; inhibition of growth at 10 µM [7]: < 10%; inhibition of growth at 10 µM [8]: < 10%; inhibition of growth at 10 µM [9]: < 10%; inhibition of growth at 10 µM [10]: < 10%; inhibition of growth at 10 µM [11]: < 10%; inhibition of growth at 10 µM [12]: < 10%; inhibition of growth at 10 µM [13]: < 10%; inhibition of growth at 10 µM [14]: < 10%; inhibition of growth at 10 µM [15]: < 10%; inhibition of growth at 10 µM [16]: < 10%; inhibition of growth at 10 µM [17]: < 10%; inhibition of growth at 10 µM [18]: < 10%; inhibition of growth at 10 µM [19]: < 10%; inhibition of growth at 10 µM [20]: < 10%; inhibition of growth at 10 µM [21]: 18.9%; inhibition of growth at 10 µM [22]: < 10%; inhibition of growth at 10 µM [23]: < 10%; inhibition of growth at 10 µM [24]: < 10%; inhibition of growth at 10 µM [25]: < 10%; inhibition of growth at 10 µM [26]: < 10%; inhibition of growth at 10 µM [27]: < 10%; inhibition of growth at 10 µM [28]: < 10%; inhibition of growth at 10 µM [29]: < 10%; inhibition of growth at 10 µM [30]: < 10%; inhibition of growth at 10 µM [31]: < 10%; inhibition of growth at 10 µM [32]: < 10%; inhibition of growth at 10 µM [33]: < 10%; inhibition of growth at 10 µM [34]: < 10%; inhibition of growth at 10 µM [35]: 17.2%; inhibition of growth at 10 µM [36]: < 10%; inhibition of growth at 10 µM [37]: < 10%; inhibition of growth at 10 µM [38]: < 10%; inhibition of growth at 10 µM [39]: < 10%; inhibition of growth at 10 µM [40]: < 10%; inhibition of growth at 10 µM [41]: < 10%; inhibition of growth at 10 µM [42]: < 10%; inhibition of growth at 10 µM [43]: < 10%; inhibition of growth at 10 µM [44]: < 10%; inhibition of growth at 10 µM [45]: < 10%
